{
  "source": "paper PMC11406440",
  "about": "(Food and chemical toxicology : an international journal …, 2024)",
  "key": {"ear pinna cells": {"system": "ear pinna cells", "experiment": "Skin", "format": "in vivo, B6C3F1 mice", "conditions": "28 days; for Skin CD4+ frequency / Skin CD4+ number / Skin CD8+ frequency / Skin CD8+ number / Skin CD11b + DCs frequency / Skin CD11b + DCs number / Skin CD11b- DCs frequency / Skin CD11b- DCs number / Skin CD45+ frequency / Skin CD45+ number / Skin Cellularity / Skin Eosinophils frequency / Skin Eosinophils number / Skin NK frequency / Skin NK number / Skin Neutrophils frequency / Skin Neutrophils number: mean ± SE", "how_it_was_run": "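Female B6C3F1 mice (5/group) received 25 μl/ear of acetone vehicle or 1.25, 2.5 or 5% w/v test compound on the dorsal surface of each ear, once daily for 28 days. They were euthanized about 24 h later. Single-cell suspensions were made from both auricular dLNs, half a spleen or one ear pinna. Cells were Fc-blocked (anti-CD16/32), stained with surface antibody cocktails and acquired on an LSR II, with FMO gating controls.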"}, "[1]": {"experiment": "PFHxS concentration in serum and urine after dermal exposure", "format": "in vivo, B6C3F1 mice", "conditions": "28 days; for Urine PFHxS concentration: 5 pooled samples; for PFHxS serum concentration: 24 h after last exposure", "how_it_was_run": "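Mice received 25 μl/ear of acetone or 1.25, 2.5, 5% w/v test compound on both ears daily for 28 days. About 24 h after the last exposure, serum was taken by cardiac puncture (5 mice/group) and urine was pooled per group. Analysis was solid-phase extraction with LC/MS/MS (BEH C18, EPA method 537), linear isomer only. Serum was compared with vehicle by one-way ANOVA.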"}, "[2]": {"conditions": "female rats, 14-days of 10 mg/kg/day oral exposure; ref Butenhoff et al., 2009; cited from earlier work"}},
  "data": [
    {"smiles": "O=S(=O)(O)C(F)(F)C(F)(F)C(F)(F)C(F)(F)C(F)(F)C(F)(F)F", "note": "[PFHxS, Perfluorohexane sulfonic acid]", "values": [
      {"measurement": "Skin CD4+ frequency", "setting": "ear pinna cells; 1.25% PFHxS", "result": "2.64 ± 0.25", "unit": "%"},
      {"measurement": "Skin CD4+ number", "setting": "ear pinna cells; 1.25% PFHxS", "result": "2.31 ± 0.36 x 10^3"},
      {"measurement": "Skin CD8+ frequency", "setting": "ear pinna cells; 1.25% PFHxS", "result": "0.36 ± 0.05", "unit": "%"},
      {"measurement": "Skin CD8+ number", "setting": "ear pinna cells; 1.25% PFHxS", "result": "3.21 ± 0.60 x 10^2"},
      {"measurement": "Skin CD11b + DCs frequency", "setting": "ear pinna cells; 1.25% PFHxS", "result": "0.64 ± 0.03", "unit": "%"},
      {"measurement": "Skin CD11b + DCs number", "setting": "ear pinna cells; 1.25% PFHxS", "result": "5.17 ± 0.30 x 10^2"},
      {"measurement": "Skin CD11b- DCs frequency", "setting": "ear pinna cells; 1.25% PFHxS", "result": "1.43 ± 0.18", "unit": "%"},
      {"measurement": "Skin CD11b- DCs number", "setting": "ear pinna cells; 1.25% PFHxS", "result": "12.30 ± 1.74 x 10^2"},
      {"measurement": "Skin CD45+ frequency", "setting": "ear pinna cells; 1.25% PFHxS", "result": "8.29 ± 0.74", "unit": "%"},
      {"measurement": "Skin CD45+ number", "setting": "ear pinna cells; 1.25% PFHxS", "result": "8.39 ± 0.66 x 10^4"},
      {"measurement": "Skin Cellularity", "setting": "ear pinna cells; 1.25% PFHxS", "result": "9.56 ± 0.21 x 10^5"},
      {"measurement": "Skin Eosinophils frequency", "setting": "ear pinna cells; 1.25% PFHxS", "result": "1.21 ± 0.20", "unit": "%"},
      {"measurement": "Skin Eosinophils number", "setting": "ear pinna cells; 1.25% PFHxS", "result": "1.00 ± 0.24 x 10^3"},
      {"measurement": "Skin NK frequency", "setting": "ear pinna cells; 1.25% PFHxS", "result": "0.97 ± 0.11", "unit": "%"},
      {"measurement": "Skin NK number", "setting": "ear pinna cells; 1.25% PFHxS", "result": "8.53 ± 1.49 x 10^2"},
      {"measurement": "Skin Neutrophils frequency", "setting": "ear pinna cells; 1.25% PFHxS", "result": "0.23 ± 0.03", "unit": "%"},
      {"measurement": "Skin Neutrophils number", "setting": "ear pinna cells; 1.25% PFHxS", "result": "1.79 ± 0.31 x 10^2"},
      {"measurement": "Skin CD4+ frequency", "setting": "ear pinna cells; 2.5% PFHxS", "result": "3.34 ± 0.18", "unit": "%"},
      {"measurement": "Skin CD4+ number", "setting": "ear pinna cells; 2.5% PFHxS", "result": "2.10 ± 0.25 x 10^3"},
      {"measurement": "Skin CD8+ frequency", "setting": "ear pinna cells; 2.5% PFHxS", "result": "0.41 ± 0.07", "unit": "%"},
      {"measurement": "Skin CD8+ number", "setting": "ear pinna cells; 2.5% PFHxS", "result": "2.52 ± 0.48 x 10^2"},
      {"measurement": "Skin CD11b + DCs frequency", "setting": "ear pinna cells; 2.5% PFHxS", "result": "0.73 ± 0.08", "unit": "%"},
      {"measurement": "Skin CD11b + DCs number", "setting": "ear pinna cells; 2.5% PFHxS", "result": "4.45 ± 0.48 x 10^2"},
      {"measurement": "Skin CD11b- DCs frequency", "setting": "ear pinna cells; 2.5% PFHxS", "result": "1.23 ± 0.12", "unit": "%"},
      {"measurement": "Skin CD11b- DCs number", "setting": "ear pinna cells; 2.5% PFHxS", "result": "7.66 ± 1.11 x 10^2"},
      {"measurement": "Skin CD45+ frequency", "setting": "ear pinna cells; 2.5% PFHxS", "result": "8.20 ± 0.74", "unit": "%"},
      {"measurement": "Skin CD45+ number", "setting": "ear pinna cells; 2.5% PFHxS", "result": "6.35 ± 0.84 x 10^4"},
      {"measurement": "Skin Cellularity", "setting": "ear pinna cells; 2.5% PFHxS", "result": "7.67 ± 0.62 x 10^5"},
      {"measurement": "Skin Eosinophils frequency", "setting": "ear pinna cells; 2.5% PFHxS", "result": "1.75 ± 0.12", "unit": "%"},
      {"measurement": "Skin Eosinophils number", "setting": "ear pinna cells; 2.5% PFHxS", "result": "1.10 ± 0.15 x 10^3"},
      {"measurement": "Skin NK frequency", "setting": "ear pinna cells; 2.5% PFHxS", "result": "0.78 ± 0.07", "unit": "%"},
      {"measurement": "Skin NK number", "setting": "ear pinna cells; 2.5% PFHxS", "result": "4.86 ± 0.61 x 10^2"},
      {"measurement": "Skin Neutrophils frequency", "setting": "ear pinna cells; 2.5% PFHxS", "result": "0.30 ± 0.05", "unit": "%"},
      {"measurement": "Skin Neutrophils number", "setting": "ear pinna cells; 2.5% PFHxS", "result": "1.84 ± 0.33 x 10^2"},
      {"measurement": "Skin macrophage number", "setting": "ear pinna cells; 5% PFHxS", "result": "increase"},
      {"measurement": "Skin CD4+ frequency", "setting": "ear pinna cells; 5% PFHxS", "result": "4.51 ± 0.21", "unit": "%"},
      {"measurement": "Skin CD4+ number", "setting": "ear pinna cells; 5% PFHxS", "result": "5.82 ± 0.41 x 10^3"},
      {"measurement": "Skin CD8+ frequency", "setting": "ear pinna cells; 5% PFHxS", "result": "0.73 ± 0.09", "unit": "%"},
      {"measurement": "Skin CD8+ number", "setting": "ear pinna cells; 5% PFHxS", "result": "9.37 ± 1.32 x 10^2"},
      {"measurement": "Skin CD11b + DCs frequency", "setting": "ear pinna cells; 5% PFHxS", "result": "1.18 ± 0.05", "unit": "%"},
      {"measurement": "Skin CD11b + DCs number", "setting": "ear pinna cells; 5% PFHxS", "result": "15.10 ± 0.45 x 10^2"},
      {"measurement": "Skin CD11b- DCs frequency", "setting": "ear pinna cells; 5% PFHxS", "result": "1.25 ± 0.08", "unit": "%"},
      {"measurement": "Skin CD11b- DCs number", "setting": "ear pinna cells; 5% PFHxS", "result": "16.10 ± 1.39 x 10^2"},
      {"measurement": "Skin CD45+ frequency", "setting": "ear pinna cells; 5% PFHxS", "result": "13.48 ± 0.52", "unit": "%"},
      {"measurement": "Skin Cellularity", "setting": "ear pinna cells; 5% PFHxS", "result": "9.56 ± 0.31 x 10^5"},
      {"measurement": "Skin Eosinophils frequency", "setting": "ear pinna cells; 5% PFHxS", "result": "2.68 ± 0.31", "unit": "%"},
      {"measurement": "Skin Eosinophils number", "setting": "ear pinna cells; 5% PFHxS", "result": "3.49 ± 0.52 x 10^3"},
      {"measurement": "Skin NK frequency", "setting": "ear pinna cells; 5% PFHxS", "result": "0.68 ± 0.04", "unit": "%"},
      {"measurement": "Skin NK number", "setting": "ear pinna cells; 5% PFHxS", "result": "8.76 ± 0.68 x 10^2"},
      {"measurement": "Skin Neutrophils frequency", "setting": "ear pinna cells; 5% PFHxS", "result": "1.14 ± 0.37", "unit": "%"},
      {"measurement": "Skin Neutrophils number", "setting": "ear pinna cells; 5% PFHxS", "result": "14.10 ± 4.21 x 10^2"},
      {"measurement": "Urine PFHxS concentration", "setting": "[1]; 1.25% PFHxS dermal", "result": 43, "unit": "µg/mL"},
      {"measurement": "PFHxS serum concentration", "setting": "[1]; 1.25% PFHxS dermal", "result": 440, "unit": "µg/mL"},
      {"measurement": "Urine PFHxS concentration", "setting": "[1]; 2.5% PFHxS dermal", "result": 120, "unit": "µg/mL"},
      {"measurement": "PFHxS serum concentration", "setting": "[1]; 2.5% PFHxS dermal", "result": 608, "unit": "µg/mL"},
      {"measurement": "Urine PFHxS concentration", "setting": "[1]; 5% PFHxS dermal", "result": 130, "unit": "µg/mL"},
      {"measurement": "PFHxS serum concentration", "setting": "[1]; 5% PFHxS dermal", "result": 656, "unit": "µg/mL"},
      {"measurement": "Serum concentration", "setting": "[2]", "result": 42, "unit": "µg/mL"}
    ]}
  ]
}
